For test [1], the target named is T1, Citrate synthase, mitochondrial (Bos taurus) (UniProt Q29RK1).
T1 sequence (whole entry): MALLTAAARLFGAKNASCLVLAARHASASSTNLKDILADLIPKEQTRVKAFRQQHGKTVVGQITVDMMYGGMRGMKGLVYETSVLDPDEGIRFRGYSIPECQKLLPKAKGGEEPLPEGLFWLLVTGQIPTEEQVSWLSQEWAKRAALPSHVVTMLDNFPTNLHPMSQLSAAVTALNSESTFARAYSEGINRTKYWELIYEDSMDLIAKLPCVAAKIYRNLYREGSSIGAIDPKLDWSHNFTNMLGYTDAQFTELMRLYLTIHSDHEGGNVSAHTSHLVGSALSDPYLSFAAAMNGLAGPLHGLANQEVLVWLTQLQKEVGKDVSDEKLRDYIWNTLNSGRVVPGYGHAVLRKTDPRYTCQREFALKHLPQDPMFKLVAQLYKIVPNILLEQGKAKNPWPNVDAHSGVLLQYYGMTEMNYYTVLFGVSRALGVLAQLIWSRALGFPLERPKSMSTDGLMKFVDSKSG
The experiment in a line: Induction of citrate synthase activity in BCAEC at EC50 after 48 hrs relative to control.

Another test concerns the target T2, Nitric oxide synthase 3 (Bos taurus, UniProt P29473).
T2 sequence (P29473 whole entry): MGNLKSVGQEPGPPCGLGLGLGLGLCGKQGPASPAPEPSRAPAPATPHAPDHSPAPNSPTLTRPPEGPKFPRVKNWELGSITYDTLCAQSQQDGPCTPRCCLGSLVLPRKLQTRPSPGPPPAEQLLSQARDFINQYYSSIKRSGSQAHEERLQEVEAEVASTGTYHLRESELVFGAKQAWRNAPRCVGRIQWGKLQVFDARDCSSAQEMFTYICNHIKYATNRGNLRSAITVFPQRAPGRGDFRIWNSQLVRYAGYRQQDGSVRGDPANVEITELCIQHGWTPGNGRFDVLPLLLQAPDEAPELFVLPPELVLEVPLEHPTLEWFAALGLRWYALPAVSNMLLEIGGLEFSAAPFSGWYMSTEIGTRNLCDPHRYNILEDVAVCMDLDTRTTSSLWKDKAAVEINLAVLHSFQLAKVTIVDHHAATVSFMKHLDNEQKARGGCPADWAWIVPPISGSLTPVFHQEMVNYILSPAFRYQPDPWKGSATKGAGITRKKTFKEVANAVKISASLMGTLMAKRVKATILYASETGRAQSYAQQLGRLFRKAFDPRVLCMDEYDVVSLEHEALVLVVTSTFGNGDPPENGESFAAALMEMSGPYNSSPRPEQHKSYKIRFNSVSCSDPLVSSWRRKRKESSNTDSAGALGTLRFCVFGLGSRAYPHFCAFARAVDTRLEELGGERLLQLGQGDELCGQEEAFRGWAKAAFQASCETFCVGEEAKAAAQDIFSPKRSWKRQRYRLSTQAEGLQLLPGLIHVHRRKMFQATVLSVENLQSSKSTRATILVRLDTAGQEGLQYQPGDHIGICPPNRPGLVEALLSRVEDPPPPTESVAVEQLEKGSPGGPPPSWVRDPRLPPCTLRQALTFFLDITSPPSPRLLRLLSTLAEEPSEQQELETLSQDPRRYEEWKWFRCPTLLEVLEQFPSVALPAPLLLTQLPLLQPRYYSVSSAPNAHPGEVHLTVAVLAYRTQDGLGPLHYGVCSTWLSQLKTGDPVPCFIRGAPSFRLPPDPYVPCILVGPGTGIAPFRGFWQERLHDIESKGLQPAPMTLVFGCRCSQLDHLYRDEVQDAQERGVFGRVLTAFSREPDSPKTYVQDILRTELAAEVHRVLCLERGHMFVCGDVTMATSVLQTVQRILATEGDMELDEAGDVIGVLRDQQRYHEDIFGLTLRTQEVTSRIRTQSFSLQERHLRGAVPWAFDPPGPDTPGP
The experiment in a line: Activation of eNOS in BCAEC assessed as increase in nitric oxide level after 10 mins by fluorometric analysis. The method, boiled down:
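Bovine coronary artery endothelial cells, in triplicate, were exposed to a range of concentrations of each compound. Medium was collected 10 min after treatment, and NO was quantified as nitrite/nitrate with a commercial kit. Sigmoidal concentration-response curves were fitted to the triplicate means to give EC50.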

Test [2] is described as follows: Upregulation of porin expression in BCAEC at EC50 after 48 hrs by Western blot analysis. The format is functional. The note with it: Bos taurus.
For test [3], the target named is T1, Citrate synthase, mitochondrial (Bos taurus). The experiment in a line: Induction of citrate synthase activity in BCAEC at EC50 after 48 hrs in presence of L-NAME.
A short description of test [4]: Upregulation of mitochondrial complex-1 expression in BCAEC at EC50 after 48 hrs by Western blot analysis in presence of L-NAME. Conditions: Bos taurus. In kind it is functional. A general note: Immunoblotting shows a protein as a band on a membrane.
A short description of test [5]: Upregulation of mitochondrial complex-2 expression in BCAEC at EC50 after 48 hrs by Western blot analysis in presence of L-NAME. Conditions: Bos taurus. The format is functional.
Test [6] in a line: Upregulation of mitofilin expression in BCAEC at EC50 after 48 hrs by Western blot analysis in presence of L-NAME. In kind it is functional. Conditions: Bos taurus.
Test [7] is described as follows: Upregulation of mitochondrial complex-1 expression in BCAEC at EC50 after 48 hrs by Western blot analysis relative to control. In kind it is functional. Conditions: Bos taurus.
Test [8] can be described thus: Upregulation of porin expression in BCAEC at EC50 after 48 hrs by Western blot analysis in presence of L-NAME. The note with it: Bos taurus. In kind it is functional.
Test [9] in a line: Upregulation of mitochondrial complex-1 expression in BCAEC at 100 nmol/L after 48 hrs by Western blot analysis. In kind it is functional. The note with it: Bos taurus.
Test [10] is described as follows: Upregulation of mitochondrial complex-2 expression in BCAEC at EC50 after 48 hrs by Western blot analysis relative to control. The format is functional. The note with it: Bos taurus.
Test [11] in a line: Upregulation of mitofilin expression in BCAEC at EC50 after 48 hrs by Western blot analysis. The format is functional. Conditions: Bos taurus.
Test [12] is described as follows: Upregulation of TFAM expression in BCAEC at EC50 after 48 hrs by Western blot analysis in presence of L-NAME. In kind it is functional. The note with it: Bos taurus.
Test [13] in a line: Upregulation of TFAM expression in BCAEC at EC50 after 48 hrs by Western blot analysis. In kind it is functional. The note with it: Bos taurus.
Test [14] is described as follows: Upregulation of mitochondrial complex-1 expression in BCAEC at 0.01 nmol/L after 48 hrs by Western blot analysis. In kind it is functional. The note with it: Bos taurus.

The source made the active and inactive calls. No cut-off for these calls is given here.

Take `CCOc1cc([C@H]2Oc3cc(O)cc(O)c3C[C@H]2O)ccc1O`: the Activity in test [1] was found to be 30%. Moreover, at Nitric oxide synthase 3, the EC50 (in general, the concentration needed to bring the measured effect to its halfway point) was found to be 1 nM. For the same compound, in test [2], the outcome was Active. In addition, the outcome in [3], in [4], in [5], in test [6], in [7] and in test [8] was inactive.

With `Oc1cc(O)c2c(c1)O[C@H](c1ccc(O)c(O)c1)[C@H](O)C2` [(-)-EPICATECHIN], the results for the Activity in test [1], in test [10] and in test [7] were 30%, 25% and 20%, respectively. Further, the 50% effective concentration (EC50) on Nitric oxide synthase 3 came to 2 nM. For the same compound, the result in test [2], in test [3], in test [4], in [5], in test [6] and in test [8] was inactive. For the same compound, the outcome in [12] was inactive. In addition, the result in test [9], in test [11] and in test [13] was Active.

Regarding `CC(=O)Oc1cc(OC(C)=O)c2c(c1)O[C@H](c1ccc(OC(C)=O)c(OC(C)=O)c1)[C@H](OC(C)=O)C2` [EPICATECHIN PENTAACETATE], the Activity in test [1] was 30%; in [10], 25%; in test [7] it was 60%. Also, the EC50 on Nitric oxide synthase 3 is 0.006 nM. Besides, the result in [2], in test [11], in test [13] and in test [14] was Active. Moreover, the result in test [3], in test [4], in [5], in test [6], in test [8] and in test [12] was inactive.

Source of the values: ChEMBL document CHEMBL2407003, “Effects of (-)-epicatechin and derivatives on nitric oxide mediated induction of mitochondrial proteins” (Bioorg Med Chem Lett, 2013).
